Sampled rows, rich in hits. Any-hit rate of the full collection: about 1.7%.
S1P2 ag – agonists of human S1P2 receptor; S1P2-expressing cell line, agonist reporter read-out; O95136; activation, % at 4.5 µM; hit rate 0.46% among 97,000; in the data active means activation above about 16%
Rev-RRE block – HIV Rev-RRE protein-RNA interaction inhibition. P05866. Rev peptide-RRE RNA binding, FRET. inhibition, % at 8 µM. hit rate 0.79% among 97,000. AID 704;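 active means inhibition above the screen-wide mean plus 3 SD, cut at about 35% in these data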
Target sequence (P05866 whole entry, looked up): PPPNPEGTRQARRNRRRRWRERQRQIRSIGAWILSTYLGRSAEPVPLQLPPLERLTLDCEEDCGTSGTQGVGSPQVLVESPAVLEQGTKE
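Test system – labelled RRE RNA duplex and labelled Rev peptide · Signal – fluorescein-to-Cy5 FRET, 480 nm excitation · Evaluation – % inhibition of FRET ratio versus controls · Benchmarks – DMSO low control, neomycin B high control · Incubation – 5 min RNA-compound premix plus 15 min binding step, 25 °C · Medium – HEPES pH 7.5 salt buffer with EDTA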
GALR2 ag – agonists of human galanin receptor 2 (GALR2); GALR2-expressing cells, agonist activation read-out; hit rate 0.48% among 140,000; AID 803; activation, % (no concentration beside the values); in the data active means activation above about 5%, passing the limit was not always enough
Target sequence (O43603 whole entry, looked up): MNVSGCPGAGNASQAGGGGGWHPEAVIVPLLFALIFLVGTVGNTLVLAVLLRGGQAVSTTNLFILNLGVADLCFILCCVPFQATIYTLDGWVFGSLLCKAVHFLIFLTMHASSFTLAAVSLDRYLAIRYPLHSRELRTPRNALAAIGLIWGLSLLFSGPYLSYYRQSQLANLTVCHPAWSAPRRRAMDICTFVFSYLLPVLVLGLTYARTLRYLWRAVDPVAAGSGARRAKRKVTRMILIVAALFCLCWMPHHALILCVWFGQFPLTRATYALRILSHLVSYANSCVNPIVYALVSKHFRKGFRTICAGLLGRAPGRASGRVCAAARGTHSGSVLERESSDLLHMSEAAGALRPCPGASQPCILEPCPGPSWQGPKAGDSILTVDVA
EphB4 antag – EphB4-ephrin-B2 interaction antagonism; P54760; EphB4 LBD / TNYL-RAW-Alexa532 peptide, fluorescence polarization; inhibition, % at 7 µM; hit rate 0.15% among 97,000; AID 720;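 active means inhibition above the screen-wide mean inhibition plus 3 SD, cut at about 15% in these data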
S1P2 blocker – antagonists of human S1P2 receptor; cell-based S1P2 antagonist assay, inhibition at 5 uM; inhibition, % at 5 µM; hit rate 0.21% among 97,000; AID 736; in the data active means inhibition above about 45%;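 further: CRE beta-lactamase reporter cells expressing human S1P2 stimulated with S1P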
GALR2 antag – blocks the human galanin receptor 2 | hit rate 0.39% among 140,000 | O43603 | inhibition, % at 4 µM | GALR2-expressing cells, antagonist mode; in the data active means inhibition above about 27%;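 further: cells stimulated with galanin 1-16 at roughly its EC80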
GALR2 ag confirm – GALR2 (human) agonism confirmed. shares compounds with GALR2 ag. GALR2-expressing cells, agonist activation. activation, % at 5.6 µM. hit rate 10% among 460. AID 864; in the data active means activation above about 8.4%
BLA act counter – counter-screen for GALR2 agonists: beta-lactamase reporter activators; shares compounds with GALR2 ag; CHO NFAT-bla reporter, beta-lactamase FRET activation; activation, % at 5.6 µM; hit rate 10% among 460;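 active means activation above the screen-wide mean activation plus 3 SD, cut at about 8% in these data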
A number is an active result; - = inactive; . = no result given; ! = not active in a repeat; [ ] = another dose, or the depositor's remark.

SMILES	S1P2 ag	Rev-RRE block	GALR2 ag	EphB4 antag	S1P2 blocker	GALR2 antag	GALR2 ag confirm	BLA act counter
CCC(C)N=CC1=C(O)C(C(=O)OC)C(C)(C)CC1=O (stereo not drawn)	-	-	49	-	-	-	-	-
CC1=C(C(=O)N2CCCCC2)C(c2cccs2)C2=C(CCCC2=O)N1 (stereo not drawn)	-	-	-	-	-	-	.	.
CCOC(=O)C1=C(CSc2nc(-c3ccccc3)ccc2C#N)OC(N)=C(C#N)C1c1ccccc1 (stereo not drawn)	-	-	-	-	-	-	.	.
O=C(Nc1ccc(-c2noc(-c3cccs3)n2)cc1)c1cccnc1	-	-	-	-	-	-	.	.
COC(=O)CCS(=O)(=O)c1nc(-c2ccccc2)cc(C(F)(F)F)n1	-	-	-	-	-	-	-	-
Cc1oc2c(C)c3oc(=O)c4c(c3cc2c1C)CCC4	-	-	-	-	-	-	-	-
Nc1c(C(=O)c2ccccc2)sc2snc(SCC(=O)c3ccccc3)c12	-	78	79	-	-	-	-	-
CN(C)S(=O)(=O)c1ccc(Cl)c(NC(=O)c2ccncc2)c1	.	.	-	.	.	-	.	.
O=C(NC(=S)Nc1ccc(S(=O)(=O)Nc2nccs2)cc1)c1ccc(F)cc1	.	.	-	.	.	-	.	.
CCCN1C(=O)/C(=C2\SC(N3CCCCC3)=NC2=O)c2ccccc21	-	-	59	-	-	-	-	-
CCOC(=O)CCS(=O)(=O)c1nc(-c2ccccc2)cc(C(F)(F)F)n1	-	-	-	-	-	-	.	.
CC(NC(=O)c1ccccc1)c1nc2ccccc2n1Cc1ccccc1F (stereo not drawn)	-	-	-	-	-	-	.	.
CCOc1ccc(Br)cc1C(=O)Nc1ccc(C(=O)NCC(C)C)cc1	.	.	14	.	.	-	13	-
CN(CC(O)CON=C1c2ccccc2-c2ccccc21)S(=O)(=O)c1ccc(Br)cc1 (stereo not drawn)	.	.	11	.	.	-	-	-
CC(=O)/C=C1\SC(CC(=O)O)C(=O)N1c1ccccc1 (stereo not drawn)	-	-	-	-	-	-	.	.
Cc1ccc(N2C(=O)[C@@H]3[C@H](C2=O)C2CCCN2[C@@H]3C(=O)c2ccccc2)cc1 (stereo partly drawn)	.	.	-	.	.	-	.	.
C=CCOc1nc2c(c(=O)n(C)c(=O)n2C)n1Cc1c(Cl)cccc1Cl	-	-	-	-	-	-	.	.
CCCSc1nc2c(cnn2-c2ccccc2)c(=O)[nH]1	.	.	-	.	.	-	.	.
CC(C)N(C1=N/C(=C\c2ccco2)C(=O)N1c1ccccc1)C(C)C	-	-	-	-	-	-	-	9.2
C=CCn1c(CNC(=O)c2cccs2)n[nH]c1=S	.	.	-	.	.	-	.	.
CC(=O)Nc1cc(C(=O)N(C)Cc2ccco2)ccc1Sc1ccc(C)cc1	.	.	-	.	.	-	.	.
CCOCCCNC(=O)c1ccc(CS(=O)(=O)Cc2ccc(C)cc2)o1	-	-	-	-	-	-	.	.
COc1ccccc1/C=c1\sc2nc(-c3ccco3)nn2c1=O	-	-	-	-	-	-	.	.
O=C(CC1CCCCC1)Nc1ccccc1-c1ccccc1	.	.	-	.	.	-	.	.
O=c1oc2ccccc2cc1-c1nc2c(s1)CCc1ccccc1-2	.	.	10	.	.	-	-	-
SMILES	S1P2 ag	Rev-RRE block	GALR2 ag	EphB4 antag	S1P2 blocker	GALR2 antag	GALR2 ag confirm	BLA act counter
Cc1ccc2nc(-c3ccccc3Cl)cc(C(=O)Nc3cc(C)on3)c2c1	-	-	17	-	-	-	-	-
Nc1nc(-c2ccccc2)cn1N	-	-	-	-	-	-	.	.
O=C(Cc1ccccc1)NC(=S)Nc1cc(C(F)(F)F)ccc1Cl	-	-	8.4	-	-	-	-	-
CN(CC(=O)NC1CCCCCC1)S(=O)(=O)c1ccc2c(c1)n(C)c(=O)c(=O)n2C	-	-	-	-	-	-	.	.
Nc1nnc(SCC(=O)c2ccccc2)s1	-	-	-	-	-	-	.	.
O=C1/C(=C\c2cccs2)Sc2ccc3ccccc3c21	.	.	-	.	.	-	.	.
COc1ccc(Cc2nc(C(=O)Nc3ccc(OC)cc3)cs2)cc1	-	-	27	-	-	-	-	-
c1ccc(-c2cn3nc(-c4ccccc4)c(-c4ccccc4)nc3n2)cc1	-	98[fluorescence artefact?]	-	-	-	-	-	-
O=C(O)CN1C(=O)C2(OCCCO2)c2ccccc21	-	-	-	-	-	-	-	-
Cc1ccc(CNC(=O)CCNC(=O)c2ccc(Br)o2)cc1	-	-	28	-	-	-	-	-
Cc1csc(NC(=O)c2cc3c(s2)-c2ccccc2OC3)n1	-	-	-	-	-	-	-	-
CN(Cc1cc([N+](=O)[O-])c2cccnc2c1O)C1CCCCC1	.	.	23	.	.	-	-	-
COc1ccc2[nH]c(=O)c(CN(Cc3nnnn3Cc3ccco3)C3CCCCC3)cc2c1	-	-	-	-	-	-	.	.
C=C(C)CN1CCN(c2c(CCC#N)c(C)c(C#N)c3nc4ccccc4n23)CC1	.	.	12	.	.	-	-	-
Cc1cc(S(=O)(=O)NCCc2ccccc2)c(C)s1	-	-	-	-	-	-	.	.
O=C(Cc1cccs1)Nc1nnc(SCc2ccc(C(F)(F)F)cc2)s1	.	.	-	.	.	-	.	.
O=C(Nc1ccccc1)c1ccccc1NC(=O)C1CCCCC1	-	-	-	-	-	-	.	.
COc1ccc(-c2cn3ccc4ccccc4c3n2)cc1	-	-	-	-	-	-	.	.
CCOC(=O)/C(=C/c1ccc(N2CCC(c3ccccc3)=N2)cc1)C(C)=O	.	.	14	.	.	-	-	11
CCOC(=O)N1CCN(C(=O)c2cccc(OC)c2OC)CC1	-	-	-	-	-	-	.	.
Cc1ccc(COCC(CC(C)C)N2CCN(C(=O)c3cccc(C(F)(F)F)c3)CCC2=O)cc1 (stereo not drawn)	.	.	8.9	.	.	-	-	-
Cc1ccc(S(=O)(=O)Cn2nnnc2C(c2ccccc2)N2CCN(c3ccccc3)CC2)cc1 (stereo not drawn)	-	-	29	-	-	-	-	-
CC(=O)O[C@H]1C2OC(=O)C(C)=C2[C@@H]2OC(=O)[C@]3(CCC4OC41C)OC23 (stereo partly drawn)	.	.	-	.	.	-	.	.
O=C(/C=C/c1ccccc1Cl)NC(=S)Nc1ccccc1C(=O)NC1CCCCC1	-	-	-	-	-	-	.	.
O=C(Cn1c(=O)oc2cc(S(=O)(=O)N3CCCC3)ccc21)NC1CCCc2ccccc21 (stereo not drawn)	.	.	16	.	.	-	-	-
Cc1ccc(-c2nn(CC(N)=O)c(=O)c3ccccc23)cc1S(=O)(=O)N(C)C	-	-	34	-	-	-	-	-
CCOc1ccc(Br)cc1S(=O)(=O)Nc1ccc(C(=O)Nc2ccc(C)cc2)cc1	.	.	-	.	.	-	.	.
CC(NC1CCCC1)C(=O)Nc1ccccc1-c1ccccc1 (stereo not drawn)	-	-	12	-	-	-	-	-
CCOC(=O)c1sc(NC(=O)Nc2ccccc2Cl)cc1C	.	.	13	.	.	-	-	-
COc1cc2c(C)nc3onc(-c4ccccc4)c3c2cc1OC	-	-	-	-	-	-	.	.
